For seven compounds, IC50 results are on record in ChEMBL document CHEMBL1156676, “Peptidyl 3-substituted 1-hydroxyureas as isosteric analogues of succinylhydroxamate MMP inhibitors” (Eur J Med Chem, 2008).

The IC50 is the concentration that inhibits the measured activity by half.

Molecules are shown by their SMILES. Where a SMILES comes first, the peptide text is derived from it. The star is where a group is joined. Cbz = O=C(OCc1ccccc1)* Some results are limits rather than exact numbers.

The target in one experiment is T1, Interstitial collagenase (Homo sapiens, UniProt P03956).
T1 sequence (P03956 whole entry): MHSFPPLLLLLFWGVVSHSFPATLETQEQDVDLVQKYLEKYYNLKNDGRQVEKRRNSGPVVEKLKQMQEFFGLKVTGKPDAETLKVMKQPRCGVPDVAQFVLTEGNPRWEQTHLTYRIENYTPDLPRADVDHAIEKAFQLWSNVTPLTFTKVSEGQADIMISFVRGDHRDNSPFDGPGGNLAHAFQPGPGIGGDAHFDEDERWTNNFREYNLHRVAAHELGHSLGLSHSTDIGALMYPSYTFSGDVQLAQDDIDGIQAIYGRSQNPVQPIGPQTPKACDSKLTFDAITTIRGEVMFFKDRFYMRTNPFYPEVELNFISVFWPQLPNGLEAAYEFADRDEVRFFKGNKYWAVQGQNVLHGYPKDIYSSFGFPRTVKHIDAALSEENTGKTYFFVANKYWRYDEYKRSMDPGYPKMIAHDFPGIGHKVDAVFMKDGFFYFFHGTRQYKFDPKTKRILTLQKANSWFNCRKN
As to the kind of experiment: Inhibition of human recombinant MMP1.

The target of experiment [1] is 72 kDa type IV collagenase (Homo sapiens, UniProt P08253). As to the kind of experiment: Inhibition of human recombinant MMP2.
For another experiment, the target named is Stromelysin-1 (Homo sapiens, UniProt P08254). As to the kind of experiment: Inhibition of human recombinant MMP3.
The target of a further experiment is T2, Matrilysin (Homo sapiens, UniProt P09237).
T2 sequence (P09237 whole entry): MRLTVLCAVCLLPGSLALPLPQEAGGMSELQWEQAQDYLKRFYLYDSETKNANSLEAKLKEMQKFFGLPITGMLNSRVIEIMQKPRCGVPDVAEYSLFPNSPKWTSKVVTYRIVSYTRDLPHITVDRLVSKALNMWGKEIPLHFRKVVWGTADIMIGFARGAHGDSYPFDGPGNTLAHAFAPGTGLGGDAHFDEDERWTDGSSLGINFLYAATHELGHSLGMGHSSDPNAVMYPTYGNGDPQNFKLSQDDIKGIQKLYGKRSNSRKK
As to the kind of experiment: Inhibition of human recombinant MMP7. The gist of the method:
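MMP-7 proenzyme was APMA-activated (1 mM, 1 h, 37 °C), final 2.4 nM. Incubated 4 h at 25 °C with inhibitor at seven concentrations in Tris 50 mM pH 7.5/NaCl 150 mM/CaCl2 10 mM/Brij 35 0.05%/DMSO 1%. Cleavage of Mca-Lys-Pro-Leu-Gly-Leu-Dpa-Ala-Arg-NH2 was followed fluorimetrically (325/400 nm) every 15 s over 20 min, triplicate.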

For a further experiment, the target named is Neutrophil collagenase (Homo sapiens, UniProt P22894). Kind of experiment: Inhibition of human recombinant MMP8.
Experiment [2] deals with Matrix metalloproteinase-9 (Homo sapiens, UniProt P14780). As to the kind of experiment: Inhibition of human recombinant MMP9. The gist of the method: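 Pro-MMP-9 activated with APMA 1 mM, 1 h, 37 °C, used at 2.7 nM final. Preincubated 4 h at 25 °C with seven inhibitor concentrations in Tris 50 mM pH 7.5, NaCl 150 mM, CaCl2 10 mM, Brij 35 0.05%, DMSO 1%. Hydrolysis of Mca-Lys-Pro-Leu-Gly-Leu-Dpa-Ala-Arg-NH2 monitored by fluorescence (325/400 nm) every 15 s for 20 min, triplicate.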
Chain of Matrix metalloproteinase-9 (P14780 whole entry): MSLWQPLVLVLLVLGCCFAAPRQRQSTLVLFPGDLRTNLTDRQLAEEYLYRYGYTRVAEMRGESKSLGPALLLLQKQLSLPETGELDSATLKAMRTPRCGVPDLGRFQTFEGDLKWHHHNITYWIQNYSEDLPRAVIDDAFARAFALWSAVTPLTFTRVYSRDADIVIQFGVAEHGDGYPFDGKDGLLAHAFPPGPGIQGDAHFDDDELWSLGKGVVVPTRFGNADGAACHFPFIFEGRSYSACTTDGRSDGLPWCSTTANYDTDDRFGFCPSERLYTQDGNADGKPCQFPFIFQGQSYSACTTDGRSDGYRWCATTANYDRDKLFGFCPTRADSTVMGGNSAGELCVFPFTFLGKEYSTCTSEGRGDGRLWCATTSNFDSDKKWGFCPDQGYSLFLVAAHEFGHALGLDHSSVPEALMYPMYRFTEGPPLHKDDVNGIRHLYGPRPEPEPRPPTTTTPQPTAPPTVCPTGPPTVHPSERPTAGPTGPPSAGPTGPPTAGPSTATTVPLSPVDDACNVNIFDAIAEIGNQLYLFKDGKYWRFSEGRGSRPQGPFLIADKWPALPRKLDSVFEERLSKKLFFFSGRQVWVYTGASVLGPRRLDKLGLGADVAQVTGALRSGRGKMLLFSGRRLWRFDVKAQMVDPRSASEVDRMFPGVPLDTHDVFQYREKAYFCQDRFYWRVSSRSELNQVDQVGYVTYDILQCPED

Chain of Neutrophil collagenase (P22894 whole entry): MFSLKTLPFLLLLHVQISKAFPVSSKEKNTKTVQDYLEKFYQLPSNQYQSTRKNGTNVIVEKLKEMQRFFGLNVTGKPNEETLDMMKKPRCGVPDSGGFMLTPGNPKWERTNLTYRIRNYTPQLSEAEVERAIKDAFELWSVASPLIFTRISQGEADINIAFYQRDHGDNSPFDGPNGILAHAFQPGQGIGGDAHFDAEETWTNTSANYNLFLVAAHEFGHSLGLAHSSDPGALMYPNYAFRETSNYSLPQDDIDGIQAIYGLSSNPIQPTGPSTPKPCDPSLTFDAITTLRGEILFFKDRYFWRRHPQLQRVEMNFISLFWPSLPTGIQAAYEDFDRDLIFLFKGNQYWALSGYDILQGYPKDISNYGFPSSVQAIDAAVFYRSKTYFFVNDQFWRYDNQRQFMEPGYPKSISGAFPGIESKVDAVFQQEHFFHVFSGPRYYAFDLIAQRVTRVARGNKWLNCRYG
Chain of 72 kDa type IV collagenase (P08253 whole entry): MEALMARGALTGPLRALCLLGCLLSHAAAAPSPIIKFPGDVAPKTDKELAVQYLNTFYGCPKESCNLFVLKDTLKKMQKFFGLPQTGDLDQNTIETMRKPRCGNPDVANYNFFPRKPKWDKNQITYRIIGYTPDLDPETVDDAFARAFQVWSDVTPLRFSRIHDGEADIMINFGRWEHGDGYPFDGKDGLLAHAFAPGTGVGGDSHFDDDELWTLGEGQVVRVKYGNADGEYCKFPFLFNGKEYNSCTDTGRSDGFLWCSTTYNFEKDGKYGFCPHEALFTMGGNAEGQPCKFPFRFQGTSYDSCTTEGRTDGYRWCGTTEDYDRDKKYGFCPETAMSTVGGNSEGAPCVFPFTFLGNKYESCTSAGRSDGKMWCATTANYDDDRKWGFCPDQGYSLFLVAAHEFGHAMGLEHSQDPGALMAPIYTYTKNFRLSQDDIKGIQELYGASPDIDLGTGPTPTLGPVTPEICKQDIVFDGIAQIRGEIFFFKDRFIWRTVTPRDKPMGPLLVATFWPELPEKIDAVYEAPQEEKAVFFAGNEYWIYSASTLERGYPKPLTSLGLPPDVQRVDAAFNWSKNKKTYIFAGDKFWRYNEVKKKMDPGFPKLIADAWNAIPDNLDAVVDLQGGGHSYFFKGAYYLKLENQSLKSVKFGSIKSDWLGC
Chain of Stromelysin-1 (P08254 whole entry): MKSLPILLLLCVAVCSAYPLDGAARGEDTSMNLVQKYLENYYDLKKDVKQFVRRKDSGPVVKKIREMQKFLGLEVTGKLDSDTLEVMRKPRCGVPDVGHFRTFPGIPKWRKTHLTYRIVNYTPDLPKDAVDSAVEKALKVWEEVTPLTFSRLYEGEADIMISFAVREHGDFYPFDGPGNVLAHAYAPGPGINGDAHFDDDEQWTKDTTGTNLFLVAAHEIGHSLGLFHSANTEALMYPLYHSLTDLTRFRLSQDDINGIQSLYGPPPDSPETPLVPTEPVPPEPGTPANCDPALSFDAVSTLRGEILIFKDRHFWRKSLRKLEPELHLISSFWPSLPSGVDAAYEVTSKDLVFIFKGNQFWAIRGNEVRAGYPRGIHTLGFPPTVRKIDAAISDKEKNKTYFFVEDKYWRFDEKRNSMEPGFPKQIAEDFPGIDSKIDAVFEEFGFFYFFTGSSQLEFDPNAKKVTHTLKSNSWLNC

Turning to `CNC(=O)[C@H](Cc1ccccc1)NC(=O)[C@H](CC(C)C)NC(=O)NO`, the IC50 at Interstitial collagenase was 270 µM; in experiment [1], 60 µM; at Stromelysin-1, greater than 300 µM; at Matrilysin, greater than 300 µM; at Neutrophil collagenase it was 70 µM; in experiment [2], 20 µM.

On to `CNC(=O)[C@H](Cc1ccccc1)NC(=O)[C@H](CC(=O)NO)CC(C)C`, for which the IC50 stood at 4.1 µM at Matrilysin and 0.15 µM in experiment [2].

`COC(=O)[C@H](Cc1ccccc1)NC(=O)[C@H](CC(C)C)NC(=O)OCc1ccccc1` (Cbz-Leu-Phe-OMe): the concentration for half-maximal inhibition (IC50) (on Interstitial collagenase; in experiment [1]; on Stromelysin-1; at Matrilysin; on Neutrophil collagenase; in experiment [2]) was greater than 300 µM throughout.

As to `CNC(=O)[C@H](Cc1ccccc1)NC(=O)[C@@H](CC(C)C)NC(=O)NO`, the IC50 is greater than 300 µM on Interstitial collagenase; greater than 300 µM in experiment [1]; greater than 300 µM on Stromelysin-1; greater than 300 µM on Matrilysin; 150 µM at Neutrophil collagenase; 200 µM in experiment [2].

Regarding `CNC(=O)[C@H](Cc1ccccc1)NC(=O)[C@@H](CC(=O)NO)CC(C)C`, the figures for the IC50 (on Matrilysin; in experiment [2]) were 0.0083 µM and 0.00038 µM, respectively.

In the case of `CNC(=O)[C@H](Cc1ccccc1)NC(=O)[C@@H](N)CC(C)C`, the IC50 (in experiment [1]; on Matrilysin; in experiment [2]) was greater than 300 µM throughout.

For `CNC(=O)[C@H](Cc1ccccc1)NC(=O)[C@H](N)CC(C)C`, the IC50 (at Interstitial collagenase; in experiment [1]; at Stromelysin-1; at Matrilysin; at Neutrophil collagenase; in experiment [2]) was greater than 300 µM throughout.
